Results: ChEMBL document CHEMBL3621099, “Design and synthesis of carbazole carboxamides as promising inhibitors of Bruton's tyrosine kinase (BTK) and Janus kinase 2 (JAK2)” (Bioorg Med Chem Lett, 2015)
pIC50: −log10 of the molar value.

Key:
[1] = target: Non-receptor tyrosine-protein kinase TYK2 (Homo sapiens, UniProt P29597); experiment: Inhibition of TYK2 (unknown origin)
[2] = target: Tyrosine-protein kinase JAK2 (Homo sapiens, UniProt O60674); experiment: Inhibition of JAK2 (unknown origin)
[3] = target: T1, Tyrosine-protein kinase Tec (Homo sapiens, UniProt P42680); experiment: Inhibition of TEC (unknown origin)
T1 sequence (P42680 whole entry): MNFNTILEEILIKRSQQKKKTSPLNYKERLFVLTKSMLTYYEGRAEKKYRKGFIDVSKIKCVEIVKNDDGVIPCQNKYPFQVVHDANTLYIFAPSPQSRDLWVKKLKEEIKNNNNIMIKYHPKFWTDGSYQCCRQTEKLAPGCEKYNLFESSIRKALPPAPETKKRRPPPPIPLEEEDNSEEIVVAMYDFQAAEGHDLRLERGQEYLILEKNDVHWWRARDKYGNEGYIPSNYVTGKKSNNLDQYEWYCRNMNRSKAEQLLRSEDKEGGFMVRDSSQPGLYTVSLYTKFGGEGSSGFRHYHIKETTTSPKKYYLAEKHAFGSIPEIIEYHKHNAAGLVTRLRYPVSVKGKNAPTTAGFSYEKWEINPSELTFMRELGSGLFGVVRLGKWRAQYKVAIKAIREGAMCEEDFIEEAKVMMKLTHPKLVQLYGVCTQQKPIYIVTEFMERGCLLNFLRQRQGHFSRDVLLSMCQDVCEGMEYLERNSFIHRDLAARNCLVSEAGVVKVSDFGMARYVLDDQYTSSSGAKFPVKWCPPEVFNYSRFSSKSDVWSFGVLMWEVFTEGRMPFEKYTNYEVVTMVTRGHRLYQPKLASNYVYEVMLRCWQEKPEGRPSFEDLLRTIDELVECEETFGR

[4] = target: Mast/stem cell growth factor receptor Kit (Homo sapiens, UniProt P10721); experiment: Inhibition of cKIT (unknown origin)
[5] = target: Tyrosine-protein kinase Lck (Homo sapiens, UniProt P06239); experiment: Inhibition of LCK (unknown origin)
[6] = target: T2, Tyrosine-protein kinase TXK (Homo sapiens, UniProt P42681); experiment: Inhibition of TXK (unknown origin)
T2 sequence (P42681 whole entry): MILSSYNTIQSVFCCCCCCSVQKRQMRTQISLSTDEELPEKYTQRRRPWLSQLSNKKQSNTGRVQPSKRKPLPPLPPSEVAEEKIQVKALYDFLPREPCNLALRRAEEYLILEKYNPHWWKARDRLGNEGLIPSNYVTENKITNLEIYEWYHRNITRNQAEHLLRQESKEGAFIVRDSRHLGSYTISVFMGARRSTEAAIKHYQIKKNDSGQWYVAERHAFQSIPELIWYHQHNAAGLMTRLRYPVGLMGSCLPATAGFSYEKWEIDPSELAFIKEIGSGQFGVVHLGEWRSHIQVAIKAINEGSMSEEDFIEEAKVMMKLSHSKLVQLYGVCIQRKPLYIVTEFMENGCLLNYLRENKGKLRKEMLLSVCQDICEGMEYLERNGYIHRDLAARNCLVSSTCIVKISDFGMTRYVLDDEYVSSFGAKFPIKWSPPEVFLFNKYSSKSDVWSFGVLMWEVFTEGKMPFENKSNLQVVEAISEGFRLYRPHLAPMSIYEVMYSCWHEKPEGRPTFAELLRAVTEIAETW

[7] = target: Tyrosine-protein kinase Lyn (Homo sapiens, UniProt P07948); experiment: Inhibition of LYNa (unknown origin)
[8] = target: Cyclin-dependent kinase 2 (Homo sapiens, UniProt P24941); experiment: Inhibition of CDK2 (unknown origin)
[9] = target: T3, Tyrosine-protein kinase ITK/TSK (Homo sapiens, UniProt Q08881); experiment: Inhibition of ITK (unknown origin)
T3 sequence (Q08881 whole entry): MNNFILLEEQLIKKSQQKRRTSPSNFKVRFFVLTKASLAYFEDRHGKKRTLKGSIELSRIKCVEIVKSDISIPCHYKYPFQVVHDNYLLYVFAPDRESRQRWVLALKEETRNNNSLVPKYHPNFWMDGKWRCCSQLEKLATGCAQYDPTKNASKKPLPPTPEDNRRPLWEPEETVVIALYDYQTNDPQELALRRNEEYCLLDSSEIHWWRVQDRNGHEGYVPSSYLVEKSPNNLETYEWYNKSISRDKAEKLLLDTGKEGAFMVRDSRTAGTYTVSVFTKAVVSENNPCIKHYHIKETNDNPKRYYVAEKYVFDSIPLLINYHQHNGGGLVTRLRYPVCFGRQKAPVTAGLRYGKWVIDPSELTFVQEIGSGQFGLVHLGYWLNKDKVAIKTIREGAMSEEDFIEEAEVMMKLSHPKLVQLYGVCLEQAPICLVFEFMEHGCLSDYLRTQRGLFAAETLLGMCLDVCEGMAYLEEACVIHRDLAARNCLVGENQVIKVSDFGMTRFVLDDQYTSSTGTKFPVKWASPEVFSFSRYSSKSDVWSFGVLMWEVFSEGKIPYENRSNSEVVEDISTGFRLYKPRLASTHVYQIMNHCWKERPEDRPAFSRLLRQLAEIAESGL

[10] = target: T4, Cytoplasmic tyrosine-protein kinase BMX (Homo sapiens, UniProt P51813); experiment: Inhibition of BMX (unknown origin)
T4 sequence (P51813 whole entry): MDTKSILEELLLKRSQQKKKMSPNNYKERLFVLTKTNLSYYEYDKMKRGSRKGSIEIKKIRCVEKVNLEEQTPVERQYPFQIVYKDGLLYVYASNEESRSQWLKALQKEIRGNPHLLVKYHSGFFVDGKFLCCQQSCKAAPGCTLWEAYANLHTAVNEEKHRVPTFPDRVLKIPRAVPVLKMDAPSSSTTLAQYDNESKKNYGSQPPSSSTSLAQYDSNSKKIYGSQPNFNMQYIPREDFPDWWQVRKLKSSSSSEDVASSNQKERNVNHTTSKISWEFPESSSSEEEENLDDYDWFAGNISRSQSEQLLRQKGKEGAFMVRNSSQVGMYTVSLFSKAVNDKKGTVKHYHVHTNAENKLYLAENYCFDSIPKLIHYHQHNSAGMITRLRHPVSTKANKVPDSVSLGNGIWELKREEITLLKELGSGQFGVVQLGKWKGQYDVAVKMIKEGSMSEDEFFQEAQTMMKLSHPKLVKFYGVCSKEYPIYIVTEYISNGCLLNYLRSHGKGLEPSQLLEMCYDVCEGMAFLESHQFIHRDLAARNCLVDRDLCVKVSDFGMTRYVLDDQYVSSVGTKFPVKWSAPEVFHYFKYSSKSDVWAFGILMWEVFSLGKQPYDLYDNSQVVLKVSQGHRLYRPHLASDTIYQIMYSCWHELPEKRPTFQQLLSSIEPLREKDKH

Aurora kinase A = target: T5, Aurora kinase A (Homo sapiens, UniProt O14965); experiment: Inhibition of Aurora-A (unknown origin)
T5 sequence (O14965 whole entry): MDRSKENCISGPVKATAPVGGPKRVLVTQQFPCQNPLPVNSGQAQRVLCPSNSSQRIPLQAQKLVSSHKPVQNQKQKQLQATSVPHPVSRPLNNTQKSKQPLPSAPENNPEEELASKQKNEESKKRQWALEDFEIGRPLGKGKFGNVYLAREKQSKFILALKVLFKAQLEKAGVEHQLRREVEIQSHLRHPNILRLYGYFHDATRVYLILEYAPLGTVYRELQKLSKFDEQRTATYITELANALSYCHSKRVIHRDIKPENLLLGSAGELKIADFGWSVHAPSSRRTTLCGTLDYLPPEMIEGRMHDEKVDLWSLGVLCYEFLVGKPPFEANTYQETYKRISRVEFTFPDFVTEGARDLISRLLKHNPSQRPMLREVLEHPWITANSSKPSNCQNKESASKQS

[11] = target: Tyrosine-protein kinase BTK (Homo sapiens, UniProt Q06187); experiment: Inhibition of human recombinant BTK
[12] = AUC in mouse at 10 mg/kg, po; assay type: ADME, organism-based; conditions: in vivo
[13] = Drugrecovery in mouse liver microsomes after 10 mins; assay type: ADME
How it was run: (§1)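 Test compound at 0.5 μM was incubated with human, rat or mouse liver microsomes for 10 minutes at 37 °C. The readout was the percentage of unchanged compound recovered after incubation.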

[14] = Drugrecovery in rat liver microsomes after 10 mins; assay type: ADME; how it was run: as §1
[15] = Drugrecovery in human liver microsomes after 10 mins; assay type: ADME; how it was run: as §1

Mast/stem cell growth factor receptor Kit, sequence (P10721 whole entry): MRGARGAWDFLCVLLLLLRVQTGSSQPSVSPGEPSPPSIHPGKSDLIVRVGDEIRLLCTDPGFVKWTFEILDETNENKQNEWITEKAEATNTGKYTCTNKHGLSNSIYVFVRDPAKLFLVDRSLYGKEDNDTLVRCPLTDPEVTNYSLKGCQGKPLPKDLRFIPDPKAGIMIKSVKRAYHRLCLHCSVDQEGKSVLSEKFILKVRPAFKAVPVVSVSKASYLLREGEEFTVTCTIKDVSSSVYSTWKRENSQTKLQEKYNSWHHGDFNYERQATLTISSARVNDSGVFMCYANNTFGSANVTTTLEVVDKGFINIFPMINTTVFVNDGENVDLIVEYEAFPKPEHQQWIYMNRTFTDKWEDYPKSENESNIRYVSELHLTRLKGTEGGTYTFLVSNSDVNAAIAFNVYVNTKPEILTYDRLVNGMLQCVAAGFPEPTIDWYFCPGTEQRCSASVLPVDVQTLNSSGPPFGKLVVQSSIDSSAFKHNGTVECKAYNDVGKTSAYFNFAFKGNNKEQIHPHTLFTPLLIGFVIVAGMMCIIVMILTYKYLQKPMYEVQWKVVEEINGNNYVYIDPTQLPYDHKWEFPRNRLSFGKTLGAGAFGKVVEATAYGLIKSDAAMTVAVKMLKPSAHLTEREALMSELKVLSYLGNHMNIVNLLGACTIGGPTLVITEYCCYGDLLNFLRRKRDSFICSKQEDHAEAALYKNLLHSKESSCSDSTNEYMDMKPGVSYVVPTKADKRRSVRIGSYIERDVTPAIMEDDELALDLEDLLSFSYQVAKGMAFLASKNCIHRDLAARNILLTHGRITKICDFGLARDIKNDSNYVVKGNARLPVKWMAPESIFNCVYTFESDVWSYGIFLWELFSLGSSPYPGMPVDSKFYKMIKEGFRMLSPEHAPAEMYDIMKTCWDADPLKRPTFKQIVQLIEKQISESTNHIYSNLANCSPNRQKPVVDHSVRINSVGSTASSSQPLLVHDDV
Non-receptor tyrosine-protein kinase TYK2, sequence (P29597 whole entry): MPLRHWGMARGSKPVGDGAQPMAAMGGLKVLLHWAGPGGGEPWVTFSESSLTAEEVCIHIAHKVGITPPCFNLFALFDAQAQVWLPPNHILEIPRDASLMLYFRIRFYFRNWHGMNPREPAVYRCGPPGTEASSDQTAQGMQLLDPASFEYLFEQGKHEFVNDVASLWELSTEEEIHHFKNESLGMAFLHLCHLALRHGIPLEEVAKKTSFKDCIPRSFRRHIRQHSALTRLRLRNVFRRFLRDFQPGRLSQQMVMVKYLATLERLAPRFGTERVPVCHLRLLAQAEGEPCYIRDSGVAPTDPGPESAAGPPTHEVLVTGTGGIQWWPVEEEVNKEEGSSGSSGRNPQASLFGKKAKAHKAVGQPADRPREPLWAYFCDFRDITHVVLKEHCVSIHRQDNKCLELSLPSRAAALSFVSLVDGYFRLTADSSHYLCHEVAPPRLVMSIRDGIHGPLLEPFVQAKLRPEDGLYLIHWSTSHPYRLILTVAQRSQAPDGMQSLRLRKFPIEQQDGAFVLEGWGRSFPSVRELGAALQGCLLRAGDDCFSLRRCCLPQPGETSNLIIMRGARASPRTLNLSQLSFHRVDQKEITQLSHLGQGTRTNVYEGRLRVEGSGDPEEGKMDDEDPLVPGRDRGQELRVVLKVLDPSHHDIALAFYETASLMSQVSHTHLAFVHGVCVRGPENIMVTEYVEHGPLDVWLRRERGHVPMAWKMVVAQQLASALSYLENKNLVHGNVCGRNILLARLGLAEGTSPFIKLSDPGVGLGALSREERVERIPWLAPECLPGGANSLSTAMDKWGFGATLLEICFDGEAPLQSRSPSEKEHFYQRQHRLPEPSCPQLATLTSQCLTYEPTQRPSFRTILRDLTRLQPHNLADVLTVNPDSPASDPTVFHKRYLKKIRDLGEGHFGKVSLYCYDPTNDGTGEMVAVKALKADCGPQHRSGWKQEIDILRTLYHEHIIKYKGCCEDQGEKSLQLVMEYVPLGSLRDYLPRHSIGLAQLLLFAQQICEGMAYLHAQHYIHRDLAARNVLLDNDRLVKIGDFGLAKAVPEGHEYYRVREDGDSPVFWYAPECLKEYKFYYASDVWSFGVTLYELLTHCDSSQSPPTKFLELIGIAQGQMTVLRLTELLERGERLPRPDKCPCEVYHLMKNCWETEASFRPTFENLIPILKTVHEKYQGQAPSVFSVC
Tyrosine-protein kinase Lyn, sequence (P07948 whole entry): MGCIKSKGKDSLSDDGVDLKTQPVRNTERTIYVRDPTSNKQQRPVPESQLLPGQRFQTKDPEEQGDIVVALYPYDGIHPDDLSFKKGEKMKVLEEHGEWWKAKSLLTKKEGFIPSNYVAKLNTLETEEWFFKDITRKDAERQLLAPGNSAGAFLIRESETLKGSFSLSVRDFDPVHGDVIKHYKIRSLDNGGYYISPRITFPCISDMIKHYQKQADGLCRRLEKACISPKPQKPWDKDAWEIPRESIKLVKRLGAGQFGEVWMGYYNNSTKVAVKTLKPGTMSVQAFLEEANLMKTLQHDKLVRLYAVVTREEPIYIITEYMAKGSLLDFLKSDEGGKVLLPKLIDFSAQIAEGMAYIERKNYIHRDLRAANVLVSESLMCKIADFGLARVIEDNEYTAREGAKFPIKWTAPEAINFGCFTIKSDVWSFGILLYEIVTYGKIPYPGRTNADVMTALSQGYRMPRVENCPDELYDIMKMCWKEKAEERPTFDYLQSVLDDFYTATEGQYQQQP
Tyrosine-protein kinase Lck, sequence (P06239 whole entry): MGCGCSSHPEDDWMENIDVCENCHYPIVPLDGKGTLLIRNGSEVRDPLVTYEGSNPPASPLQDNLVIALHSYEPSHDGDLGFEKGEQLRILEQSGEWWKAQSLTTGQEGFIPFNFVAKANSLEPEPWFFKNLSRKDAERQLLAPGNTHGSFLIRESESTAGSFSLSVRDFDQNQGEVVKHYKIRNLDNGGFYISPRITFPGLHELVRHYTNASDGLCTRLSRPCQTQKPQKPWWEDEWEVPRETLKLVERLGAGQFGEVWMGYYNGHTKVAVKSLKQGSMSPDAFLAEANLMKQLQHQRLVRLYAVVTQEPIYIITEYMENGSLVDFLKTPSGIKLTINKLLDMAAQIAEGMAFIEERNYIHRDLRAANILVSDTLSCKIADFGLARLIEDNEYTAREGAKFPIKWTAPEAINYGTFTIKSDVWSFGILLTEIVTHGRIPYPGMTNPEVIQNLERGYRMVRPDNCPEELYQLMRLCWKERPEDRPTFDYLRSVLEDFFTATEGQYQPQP
Tyrosine-protein kinase BTK, sequence (Q06187 whole entry): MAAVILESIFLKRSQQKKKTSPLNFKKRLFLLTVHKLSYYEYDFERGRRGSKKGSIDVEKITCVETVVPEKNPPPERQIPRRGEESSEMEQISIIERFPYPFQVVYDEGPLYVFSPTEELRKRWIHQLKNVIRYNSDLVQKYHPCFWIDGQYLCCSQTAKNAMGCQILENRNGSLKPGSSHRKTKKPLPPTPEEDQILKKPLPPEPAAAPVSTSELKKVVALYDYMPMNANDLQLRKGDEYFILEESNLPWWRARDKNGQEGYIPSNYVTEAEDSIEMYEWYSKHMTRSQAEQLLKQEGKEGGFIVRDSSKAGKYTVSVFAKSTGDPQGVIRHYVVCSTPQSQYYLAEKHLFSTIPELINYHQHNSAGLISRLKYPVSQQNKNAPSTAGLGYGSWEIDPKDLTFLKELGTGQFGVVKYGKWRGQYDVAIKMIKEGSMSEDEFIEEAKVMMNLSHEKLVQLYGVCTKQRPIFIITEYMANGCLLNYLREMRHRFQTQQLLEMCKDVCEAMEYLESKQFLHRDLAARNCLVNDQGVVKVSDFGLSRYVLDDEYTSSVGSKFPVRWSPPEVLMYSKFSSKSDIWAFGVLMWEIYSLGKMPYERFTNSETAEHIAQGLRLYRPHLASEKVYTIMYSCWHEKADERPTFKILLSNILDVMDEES
Tyrosine-protein kinase JAK2, sequence (O60674 whole entry): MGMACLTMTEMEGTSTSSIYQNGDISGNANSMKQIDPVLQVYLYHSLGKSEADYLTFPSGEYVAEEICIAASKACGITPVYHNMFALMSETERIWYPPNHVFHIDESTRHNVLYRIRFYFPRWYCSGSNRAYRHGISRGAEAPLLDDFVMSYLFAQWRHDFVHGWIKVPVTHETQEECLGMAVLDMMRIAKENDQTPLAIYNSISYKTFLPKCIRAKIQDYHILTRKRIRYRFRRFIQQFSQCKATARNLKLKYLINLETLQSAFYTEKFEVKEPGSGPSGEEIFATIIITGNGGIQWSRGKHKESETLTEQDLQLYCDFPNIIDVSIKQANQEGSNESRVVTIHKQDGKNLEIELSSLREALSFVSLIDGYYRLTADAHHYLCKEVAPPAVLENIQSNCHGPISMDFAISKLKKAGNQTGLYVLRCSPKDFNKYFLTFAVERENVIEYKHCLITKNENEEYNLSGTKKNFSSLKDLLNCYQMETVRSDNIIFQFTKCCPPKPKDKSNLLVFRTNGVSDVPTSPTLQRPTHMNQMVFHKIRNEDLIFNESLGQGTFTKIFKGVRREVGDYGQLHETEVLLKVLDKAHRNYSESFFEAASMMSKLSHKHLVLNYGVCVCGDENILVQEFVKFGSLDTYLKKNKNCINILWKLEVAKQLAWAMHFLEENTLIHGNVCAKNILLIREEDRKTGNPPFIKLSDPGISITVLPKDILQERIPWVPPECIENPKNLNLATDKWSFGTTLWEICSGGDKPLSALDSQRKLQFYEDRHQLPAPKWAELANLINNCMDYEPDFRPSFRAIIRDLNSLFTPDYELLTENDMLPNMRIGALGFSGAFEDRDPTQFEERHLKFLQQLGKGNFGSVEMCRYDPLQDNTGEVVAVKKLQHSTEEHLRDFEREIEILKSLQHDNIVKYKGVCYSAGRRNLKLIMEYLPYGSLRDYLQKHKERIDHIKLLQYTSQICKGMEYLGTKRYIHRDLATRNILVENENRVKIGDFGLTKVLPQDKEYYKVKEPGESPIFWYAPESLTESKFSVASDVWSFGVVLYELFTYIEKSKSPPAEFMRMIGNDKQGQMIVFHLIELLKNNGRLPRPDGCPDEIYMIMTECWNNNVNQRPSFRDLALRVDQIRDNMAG

| Structure (SMILES) | pIC50 [1] | pIC50 [2] | pIC50 [3] | pIC50 [4] | pIC50 [5] | pIC50 [6] | pIC50 [7] | pIC50 [8] | pIC50 [9] | pIC50 [10] | pIC50 (Aurora kinase A) | pIC50 [11] | AUC [12] [µM·h] | remaining at 10 min [13] [%] | remaining at 10 min [14] [%] | remaining at 10 min [15] [%] |
| --- | --- | --- | --- | --- | --- | --- | --- | --- | --- | --- | --- | --- | --- | --- | --- | --- |
| CC(=O)Nc1cccc(-c2ccc(C(N)=O)c3[nH]c4cc(C(=O)N5CCN(C)CC5)ccc4c23)c1C | < 5.70 | 6.67 | 6.79 | 6.33 | 6.97 | 6.76 | 6.69 | 5.57 | 7.26 | 6.71 | < 5.70 |  |  |  |  |  |
| CN1CCN(C(=O)c2ccc3c(c2)[nH]c2c(C(N)=O)ccc(-c4ccccc4F)c23)CC1 | 6.12 |  | 6.94 | 7.39 | 7.09 | 6.92 | 7.17 | 6.21 | 7.41 | 6.92 | 6.35 | 7.82 | 25.6 |  |  |  |
| CC(C)(C)c1ccc(C(=O)N[C@@H]2CCCN(c3ccc(C(N)=O)c(Nc4ccc(C(=O)N5CCOCC5)cc4)n3)C2)cc1 |  |  |  |  |  |  |  |  |  |  |  |  |  | < 3 | < 3 | < 3 |
| CN1CCN(C(=O)c2ccc3c(c2)[nH]c2c(C(N)=O)ccc(-c4cccc(NC(=O)c5ccc(N(C)C)cc5)c4F)c23)CC1 | 4.84 |  | 7.39 | 5.98 | 6.24 | 7.02 | 6.08 | < 4.30 | 6.94 | 6.96 | 6.31 | 8.52 |  |  |  |  |
